# Laboratory results taken from ChEMBL document CHEMBL1126205, “Novel spirosuccinimides with incorporated isoindolone and benzisothiazole 1,1-dioxide moieties as aldose reductase inhibitors and antihyperglycemic agents” (1992).
# Several values for one entry are separate records, joined by “and”; a condition that tells them apart may be missing. Identical values can stand only once. Activity calls are given as the source filed them. No cut-off for these calls is given here.
# Experiments:
# Mus musculus = assay: Antihyperglycemic activity measured as percent decrease in mice plasma glucose at 100 mg/Kg/day; assay type: functional
# Outline: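 Male db/db (C57BL/KsJ) mice, 4–6 per group, dosed at 100 mg/kg per day. Plasma glucose of the drug-treated group is expressed as percent decrease relative to a vehicle-treated control group. Values are mean ± SE, with p < 0.05 marked.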
# Rattus norvegicus [1] = assay: In vivo galactitol inhibitory activity measured by its ability to inhibit galactitol accumulation in sciatic nerve at 66 mg/Kg/day; assay type: functional
# Outline: (§1)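 Rats (n = 6) fed 20% galactose for 4 days, with compound given in the diet at the stated daily dose. Galactitol accumulation was measured in lens, sciatic nerve and diaphragm, and % inhibition was taken versus the nontreated group. Means are from three to eight drug-treated tissue samples. Dunnett's multiple comparison test was applied, with p > 0.05 reported as not significant.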
# [2] = molecular target: Aldo-keto reductase family 1 member B1 (Bos taurus) (UniProt P16116); assay: In vitro aldose reductase inhibitory activity measured by NADPH-dependent inhibition of glyceraldehyde reduction in a partially purified bovine lens preparation at 10E-6 M
# Outline: (§2)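 Aldose reductase partially purified from bovine lens. Inhibition of NADPH-dependent glyceraldehyde reduction is measured at the single stated concentration and reported as percent inhibition, the mean of two determinations.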
# Rattus norvegicus [3] = assay: In vivo galactitol inhibitory activity measured by its ability to inhibit galactitol accumulation in lens at 66 mg/Kg/day; assay type: functional; details: Lens of camera-type eye; outline: as §1
# Rattus norvegicus [4] = assay: In vivo galactitol inhibitory activity measured by its ability to inhibit galactitol accumulation in diaphragm at 66 mg/kg/day; assay type: functional
# Outline: (§3)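 Rats (n = 6) fed 20% galactose for 4 days, with compound given in the diet at the stated mg/kg per day. Galactitol accumulation in lens, sciatic nerve or diaphragm is scored as percent inhibition versus the non-treated group, as means of 3–8 drug-treated tissue samples. Dunnett's multiple comparison test applies; NS means p > 0.05.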
# [5] = molecular target: Aldo-keto reductase family 1 member B1 (Bos taurus) (UniProt P16116); assay: In vitro aldose reductase inhibitory activity measured by NADPH-dependent inhibition of glyceraldehyde reduction in a partially purified bovine lens preparation at 10E-7 M; outline: as §2
# Rattus norvegicus [6] = assay: In vivo galactitol inhibitory activity measured by its ability to inhibit galactitol accumulation in sciatic nerve at 6 mg/Kg/day; NS=Not significant (% Inhibition); assay type: functional, organism-based; outline: as §1
# Rattus norvegicus [7] = assay: In vivo galactitol inhibitory activity measured by its ability to inhibit galactitol accumulation in diaphragm at 9 mg/Kg/day; NS=Not significant (% Inhibition); assay type: functional, organism-based; outline: as §3
# Rattus norvegicus [8] = assay: In vivo galactitol inhibitory activity measured by its ability to inhibit galactitol accumulation in diaphragm at 6 mg/Kg/day; NS=Not significant (% Inhibition); assay type: functional, organism-based; outline: as §3
# Rattus norvegicus [9] = assay: In vivo galactitol inhibitory activity measured by its ability to inhibit galactitol accumulation in lens at 6 mg/Kg/day; NS=Not significant (% Inhibition); assay type: functional, organism-based; details: Lens of camera-type eye; outline: as §3
# Rattus norvegicus [10] = assay: In vivo galactitol inhibitory activity measured by its ability to inhibit galactitol accumulation in lens at 3 mg/Kg/day; NS=Not significant (% Inhibition); assay type: functional, organism-based; details: Lens of camera-type eye; outline: as §3
# Rattus norvegicus [11] = assay: In vivo galactitol inhibitory activity measured by its ability to inhibit galactitol accumulation in sciatic nerve at 3 mg/Kg/day; assay type: functional; outline: as §1
# Rattus norvegicus [12] = assay: In vivo galactitol inhibitory activity measured by its ability to inhibit galactitol accumulation in sciatic nerve at 9 mg/Kg/day; NS=Not significant (% Inhibition); assay type: functional, organism-based; outline: as §1
# Rattus norvegicus [13] = assay: In vivo galactitol inhibitory activity measured by its ability to inhibit galactitol accumulation in diaphragm at 3 mg/Kg/day; NS=Not significant (% Inhibition); assay type: functional, organism-based; outline: as §3
# Rattus norvegicus [14] = assay: In vivo galactitol inhibitory activity measured by its ability to inhibit galactitol accumulation in lens at 9 mg/Kg/day; NS=Not significant (% Inhibition); assay type: functional, organism-based; details: Lens of camera-type eye; outline: as §1
# Rattus norvegicus [15] = assay: In vivo galactitol inhibitory activity measured by its ability to inhibit galactitol accumulation in sciatic nerve at 97 mg/kg/day; assay type: functional; outline: as §1
# Rattus norvegicus [16] = assay: In vivo galactitol inhibitory activity measured by its ability to inhibit galactitol accumulation in lens at 97 mg/Kg/day; NS=Not significant (% Inhibition); assay type: functional, organism-based; details: Lens of camera-type eye; outline: as §1
# Rattus norvegicus [17] = assay: In vivo galactitol inhibitory activity measured by its ability to inhibit galactitol accumulation in diaphragm at 97 mg/kg/day; assay type: functional; outline: as §3
# Rattus norvegicus [18] = assay: In vivo galactitol inhibitory activity measured by its ability to inhibit galactitol accumulation in sciatic nerve at 109 mg/Kg/day; NS=Not significant (% Inhibition); assay type: functional, organism-based; outline: as §1
# Rattus norvegicus [19] = assay: In vivo galactitol inhibitory activity measured by its ability to inhibit galactitol accumulation in diaphragm at 109 mg/Kg/day; assay type: functional; outline: as §3
# Rattus norvegicus [20] = assay: In vivo galactitol inhibitory activity measured by its ability to inhibit galactitol accumulation in lens at 109 mg/Kg/day; NS=Not significant (% Inhibition); assay type: functional, organism-based; details: Lens of camera-type eye; outline: as §3
# Rattus norvegicus [21] = assay: In vivo galactitol inhibitory activity measured by its ability to inhibit galactitol accumulation in sciatic nerve at 32 mg/Kg/day; assay type: functional; outline: as §1
# Rattus norvegicus [22] = assay: In vivo galactitol inhibitory activity measured by its ability to inhibit galactitol accumulation in lens at 32 mg/Kg/day; assay type: functional; details: Lens of camera-type eye; outline: as §3
# Rattus norvegicus [23] = assay: In vivo galactitol activity by measuring its ability to inhibit galactitol accumulation in diaphragm at 6 mg/Kg/day; assay type: functional; outline: as §3
# Rattus norvegicus [24] = assay: In vivo galactitol inhibitory activity measured by its ability to inhibit galactitol accumulation in lens at 4 mg/Kg/day; NS=Not significant (% Inhibition); assay type: functional, organism-based; details: Lens of camera-type eye; outline: as §3
# Rattus norvegicus [25] = assay: In vivo galactitol inhibitory activity measured by its ability to inhibit galactitol accumulation in sciatic nerve at 4 mg/Kg/day; NS=Not significant (% Inhibition); assay type: functional, organism-based; outline: as §1
# Rattus norvegicus [26] = assay: In vivo galactitol inhibitory activity measured by its ability to inhibit galactitol accumulation in diaphragm at 4 mg/Kg/day; NS=Not significant (% Inhibition); assay type: functional, organism-based; outline: as §3
# Rattus norvegicus [27] = assay: In vivo galactitol inhibitory activity measured by its ability to inhibit galactitol accumulation in lens at 6 mg/Kg/day; assay type: functional, Lens of camera-type eye; outline: as §3
# Rattus norvegicus [28] = assay: In vivo galactitol inhibitory activity measured by its ability to inhibit galactitol accumulation in sciatic nerve at 79 mg/Kg/day; assay type: functional; outline: as §1
# Rattus norvegicus [29] = assay: In vivo galactitol inhibitory activity measured by its ability to inhibit galactitol accumulation in diaphragm at 79 mg/Kg/day; assay type: functional; outline: as §3
# Rattus norvegicus [30] = assay: In vivo galactitol inhibitory activity measured by its ability to inhibit galactitol accumulation in lens at 25 mg/Kg/day; assay type: functional, Lens of camera-type eye; outline: as §3
# Rattus norvegicus [31] = assay: In vivo galactitol inhibitory activity measured by its ability to inhibit galactitol accumulation in lens at 53 mg/Kg/day; assay type: functional, Lens of camera-type eye; outline: as §3
# Rattus norvegicus [32] = assay: In vivo galactitol inhibitory activity measured by its ability to inhibit galactitol accumulation in lens at 79 mg/Kg/day; assay type: functional; details: Lens of camera-type eye; outline: as §1
# Rattus norvegicus [33] = assay: In vivo galactitol inhibitory activity measured by its ability to inhibit galactitol accumulation in diaphragm at 3 mg/Kg/day; assay type: functional; outline: as §3
# Rattus norvegicus [34] = assay: In vivo galactitol inhibitory activity measured by its ability to inhibit galactitol accumulation in diaphragm at 6 mg/Kg/day; assay type: functional; outline: as §3
# Rattus norvegicus [35] = assay: In vivo galactitol inhibitory activity measured by its ability to inhibit galactitol accumulation in sciatic nerve at 9 mg/Kg/day; assay type: functional; outline: as §1
# Rattus norvegicus [36] = assay: In vivo galactitol inhibitory activity measured by its ability to inhibit galactitol accumulation in diaphragm at 9 mg/Kg/day; assay type: functional; outline: as §3
# Rattus norvegicus [37] = assay: In vivo galactitol inhibitory activity measured by its ability to inhibit galactitol accumulation in sciatic nerve at 3 mg/Kg/day; NS=Not significant (% Inhibition); assay type: functional, organism-based; outline: as §1
# Rattus norvegicus [38] = assay: In vivo galactitol inhibitory activity measured by its ability to inhibit galactitol accumulation in sciatic nerve at 6 mg/Kg/day; assay type: functional; outline: as §1
compound,measurement,setting,value
CN1C(=O)c2ccccc2C12CC(=O)NC2=O (stereo not drawn),Decrease,Mus musculus,<15%
same,inhibition in vivo at 66 mg/kg/day,Rattus norvegicus [1],63%
same,inhibition,[2],45%
same,inhibition in vivo at 66 mg/kg/day,Rattus norvegicus [3],32%
same,inhibition in vivo at 66 mg/kg/day,Rattus norvegicus [4],58%
same,inhibition,[5],11%
CN1C(=O)c2c(Cl)cccc2C12CC(=O)NC2=O (stereo not drawn),inhibition,Rattus norvegicus [6],inactive
same,inhibition,Rattus norvegicus [7],inactive
same,inhibition,Rattus norvegicus [8],inactive
same,Decrease,Mus musculus,<15%
same,inhibition,[2],65%
same,inhibition,Rattus norvegicus [9],inactive
same,inhibition,Rattus norvegicus [10],inactive
same,inhibition in vivo at 3 mg/kg/day,Rattus norvegicus [11],21%
same,inhibition,Rattus norvegicus [12],inactive
same,inhibition,Rattus norvegicus [13],inactive
same,inhibition,Rattus norvegicus [14],inactive
same,inhibition,[5],29%
O=C1CC2(C(=O)N1)c1cc(Cl)ccc1C(=O)N2Cc1ccc(Br)cc1F (stereo not drawn),inhibition in vivo at 97 mg/kg/day,Rattus norvegicus [15],24%
same,Decrease,Mus musculus,<15%
same,inhibition,[2],70%
same,inhibition,Rattus norvegicus [16],inactive
same,inhibition in vivo at 97 mg/kg/day,Rattus norvegicus [17],30%
same,inhibition,[5],13%
O=C1CC2(C(=O)N1)c1ccccc1C(=O)N2Cc1ccc(Cl)c(Cl)c1 (stereo not drawn),inhibition,Rattus norvegicus [18],inactive
same,inhibition in vivo at 109 mg/kg/day,Rattus norvegicus [19],33%
same,Decrease,Mus musculus,21%
same,inhibition,Rattus norvegicus [20],inactive
same,inhibition,[2],45%
same,inhibition,[5],18%
CN1C(=O)c2cccc(Cl)c2C12CC(=O)NC2=O (stereo not drawn),inhibition,[2],57%
same,inhibition in vivo at 32 mg/kg/day,Rattus norvegicus [21],32%
same,inhibition in vivo at 32 mg/kg/day,Rattus norvegicus [22],13%
same,inhibition,[5],19%
"CN1C(=O)c2ccc(Cl)cc2C12CC(=O)NC2=O (single isomer, unassigned; (-))",inhibition in vivo at 6 mg/kg/day,Rattus norvegicus [23],24%
CCCN1C(=O)c2cc(Cl)c(Cl)cc2C12CC(=O)NC2=O (stereo not drawn),inhibition,Rattus norvegicus [24],inactive
same,inhibition,Rattus norvegicus [25],inactive
same,Decrease,Mus musculus,<15%
same,inhibition,Rattus norvegicus [26],inactive
CN1C(=O)c2ccc(Cl)cc2C12CC(=O)NC2=O (stereo in doubt; 32),Inhibition,Rattus norvegicus [27],28% and 53%
same,inhibition in vivo at 79 mg/kg/day,Rattus norvegicus [28],80%
same,Decrease,Mus musculus,<15%
same,inhibition in vivo at 79 mg/kg/day,Rattus norvegicus [29],92%
same,Inhibition,Rattus norvegicus [30],51% and 84% and 81%
same,Inhibition,Rattus norvegicus [31],69% and 92% and 90%
same,inhibition in vivo at 79 mg/kg/day,Rattus norvegicus [32],81%
CN1C(=O)c2cc(-c3ccccc3)ccc2C12CC(=O)NC2=O (stereo not drawn),inhibition in vivo at 3 mg/kg/day,Rattus norvegicus [33],29%
same,Decrease,Mus musculus,<15%
same,inhibition in vivo at 6 mg/kg/day,Rattus norvegicus [34],43%
same,inhibition,[2],81%
same,inhibition in vivo at 9 mg/kg/day,Rattus norvegicus [35],34%
same,inhibition,Rattus norvegicus [9],inactive
same,inhibition,Rattus norvegicus [10],inactive
same,inhibition in vivo at 9 mg/kg/day,Rattus norvegicus [36],55%
same,inhibition,Rattus norvegicus [37],inactive
same,inhibition,Rattus norvegicus [14],inactive
same,inhibition in vivo at 6 mg/kg/day,Rattus norvegicus [38],27%
same,inhibition,[5],37%
